KCNK9 block: KCNK9 potassium channel inhibitors, primary screen, HEK293 cells, thallium flux; FluxOR thallium flux fluorescence; stronger effect = lower value; B-score at 10 µM; 310,000 tested, 1.2% active;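 active means ratio B-score over 3 SD below the library mean, with starting fluorescence within 5 SD of its mean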;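 further: negative B-score means less thallium flux so channel inhibition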
Target sequence (Q9NPC2 whole entry, looked up): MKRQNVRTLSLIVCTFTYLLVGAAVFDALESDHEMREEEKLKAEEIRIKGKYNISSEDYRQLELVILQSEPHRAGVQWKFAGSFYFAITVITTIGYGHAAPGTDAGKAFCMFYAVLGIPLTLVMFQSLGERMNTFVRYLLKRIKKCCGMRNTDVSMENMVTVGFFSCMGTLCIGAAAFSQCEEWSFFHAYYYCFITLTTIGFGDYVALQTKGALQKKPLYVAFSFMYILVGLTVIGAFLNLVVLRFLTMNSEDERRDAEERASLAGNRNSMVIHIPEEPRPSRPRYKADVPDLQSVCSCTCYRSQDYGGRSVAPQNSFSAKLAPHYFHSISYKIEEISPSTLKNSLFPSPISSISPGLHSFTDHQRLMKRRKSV
KCNQ1 inh: inhibitors of human KCNQ1 channel, primary screen, cell-based, thallium flux, high-throughput. CHO-K1 KCNQ1, FluxOR thallium flux fluorescence; stronger effect = higher value. Potassium voltage-gated channel subfamily KQT member 1 (Homo sapiens), P51787. 310,000 tested, 1.3% active. B-score at 10 µM;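 active means compounds whose thallium flux B-score, printed positive for inhibition, exceeds three library SD while starting fluorescence stays within three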;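 further: channel opened by potassium depolarization with thallium stimulus after 20 min compound exposure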
KCNQ1 act: potentiators or activators of KCNQ1 channel, primary screen, cell-based, thallium flux, high-throughput; Potassium voltage-gated channel subfamily KQT member 1 (Homo sapiens), P51787; CHO-K1 KCNQ1, thallium flux FluxOR fluorescence; stronger effect = higher value; B-score at 10 µM; 310,000 tested, 0.35% active;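 active means fluorescence ratio B-score, a plate-corrected score, at least three library SD, with initial intensity B-score within 5 SD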
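Doses: Single concentration per compound, DMSO matched to controls | Test system: KCNQ1-transfected CHO-K1 cells | Timing: 90 min dye loading and 20 min compound exposure, both at room temperature | Measured by: Kinetic FluxOR thallium fluorescence, 10-s 1-Hz baseline, 110-s post-stimulus read | Medium: Assay buffer with matched DMSO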
hERG rescue: hERG rescue from dofetilide block, primary screen, cell-based, CHO-hERG, FluxOR thallium flux, dofetilide IC70. activation (rescue from dofetilide block), less the hit threshold, % at 10 µM. 310,000 tested, 0.51% active. dofetilide IC70 present;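 active means activation above the mean of controls blocked by dofetilide plus 5 SD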;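 further: thallium influx through hERG after potassium depolarization seen as dye fluorescence rise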
KCNK3 block: human KCNK3 channel inhibitors, primary screen, CHO cells, FluxOR thallium flux, B-score. Potassium channel subfamily K member 3 (Homo sapiens), O14649. 340,000 tested, 0.84% active. FluxOR fluorescence; stronger effect = lower value. AID 602410, 2012. B-score at 10 µM;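 active means B-score under library mean minus 4 SD, starting fluorescence ratio at most library mean plus 5 SD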;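 further: more negative B-score means stronger inhibition of thallium flux through KCNK3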
Cl transport mod: KCC2 cotransporter modulators, thallium flux, primary screen, cell-based, HEK293 KCC2, FluoZin-2 fluorescence, MLSMR; Solute carrier family 12 member 5 (Homo sapiens), Q9H2X9; KCC2 cells, thallium flux FluoZin-2 fluorescence; B-score of Tl+ flux slope (higher = more flux/activation; lower = inhibition) at 10 µM; 190,000 tested, 2.2% active; AID 1456, 2008;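 active means thallium flux slope and its plate-corrected score both differing from the plate sample mean at a set confidence after two filtering rounds, in either direction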;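 further: slope of fluorescence scaled to starting intensity during 10 to 20 s after thallium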
An asterisk follows results filed as active; i = inactive; . = no result shown. Hits are enriched below; roughly 4.1% of the tested compounds scored in any of these assays.

SMILES	KCNK9 block	KCNQ1 inh	KCNQ1 act	hERG rescue	KCNK3 block	Cl transport mod
CCCC(=O)Nc1ccccc1NC(=O)c1cc(OC)c(OC)c(OC)c1	i	i	i	-9	i	.
C=CCN1C=CC(=C/C=C(/C#N)C(=O)OCC)C=C1	i	11*	i	-23	i	i
COc1ccc(CCC(C)Nc2cccc(F)c2)cc1 (centres undefined)	-6.6*	i	i	-8	i	1.2
CCCn1c(O)c(N=NC(=O)CNC(=O)Cc2ccc(OC)cc2)c2ccccc21	i	i	i	-6	i	.
CCn1c(=S)[nH]c2sc3c(c2c1=O)CCCC3	i	i	35*	16*	i	.
Nc1nonc1-n1nnc(C(=O)N/N=C/c2cccc(Cl)c2Cl)c1CN1CCCC1	i	i	i	40*	i	.
O=C(Nc1ccc(N2CCN(C(=O)c3ccc(Cl)cc3)CC2)cc1)c1cc2ccccc2o1	i	i	i	-12	i	.
O=C(Cc1nc2ccccc2[nH]1)c1cccc([N+](=O)[O-])c1	i	8*	i	-16	i	-0.00012
C#CCOCCOCCOCCNc1nc(N2CCN(C(=O)C([C@@H](C)CC)n3cc(C(N)Cc4ccc(O)cc4)nn3)CC2)nc(N2CCN(C(=O)[C@H](CCC(=O)O)n3cc(C(N)CC(C)C)nn3)CC2)n1 (some centres undefined)	i	i	24*	-5	i	1.8
CC1(C(=O)CSc2ncn[nH]2)CCC(=O)O1 (centres undefined)	i	i	i	5.0*	.	0.32
CC1(C)OC(=O)N(c2ccccc2)C12C=Cc1cc(Br)ccc1O2 (centres undefined)	-7.2*	i	i	-7	i	-0.082
COc1ccc2nc(C)cc(N/N=C/c3ccccc3)c2c1	.	.	.	.	-9.4*	.
CCCOC(=O)C1C2C=CC(C3CC23)C1C(=O)OCC(=O)c1ccccc1 (centres undefined)	i	i	i	-18	i	0.069
Cc1ccc(C=Nc2ccccc2C(N)=O)s1	i	i	i	0	i	-0.014
O=C(NCc1cccnc1)c1ccc(CS(=O)(=O)c2ccc(Cl)cc2)o1	i	i	i	-1	i	-5.3*
O=C(NNC(=S)NCc1ccccc1)c1ccc(Br)o1	i	i	i	-2	i	0.49
COc1ccc(Cl)cc1C(=O)NCCN(C)C	i	i	i	6.8*	i	-0.44
CS(=O)(=O)C1=NSC2=NC(=O)/C(=C\c3cccn3-c3ccc(Cl)cc3)C(=N)N21	i	7*	i	-16	i	-2.6
CCOC(=O)c1c(NC(=O)c2ccc(S(=O)(=O)N(C)CC3CCCO3)cc2)sc2c1CCN(C)C2 (centres undefined)	i	i	i	-6	i	.
CCc1nn(C(C)C(=O)Nc2cccc(C)c2C)c(=O)c2cc3occc3n12 (centres undefined)	i	i	i	-13	i	-3.1
OC(CNCc1ccc(Cl)cc1)(c1ccccc1)c1ccc(F)cc1 (centres undefined)	-7.6*	i	i	-18	i	0.74
CCOC(=O)C1=C(O)c2ccccc2C(=O)/C1=C\c1ccc(CC)cc1	i	i	8*	2	i	.
Cc1nnc(SCC2=C(C(=O)O)N3C(=O)C(NC(=O)Cn4ncc(Cl)c4C)C3SC2)s1 (centres undefined)	i	i	i	4	i	0.76
Cc1cccc(N(CC(=O)NC2CCCC2)C(=O)c2csnn2)c1C	i	i	8*	-3	i	.
Cc1ccc(NC(=O)CC(O)(C(F)(F)F)C(F)(F)F)cc1	i	7*	i	-7	i	.
SMILES	KCNK9 block	KCNQ1 inh	KCNQ1 act	hERG rescue	KCNK3 block	Cl transport mod
Cc1cc(F)c(F)c(C(=O)N2CCOCC2)c1	i	i	i	3	i	0.039
Oc1ccc(Br)cc1-c1n[nH]c(=S)n1Cc1ccccc1	i	i	11*	5.9*	i	.
ClCC1CN(Cc2ccccc2Cl)CCO1 (centres undefined)	i	i	i	-9	i	0.013
CCOc1ccc(C(=O)OCCN(CC)CC)cc1	i	i	i	-11	i	-0.058
CN(C)c1ccc2c3c(cccc13)C(=O)N(c1ccccc1)C2=O	i	i	i	-12	.	.
Clc1ccc(OCc2nc(-c3ccc(Br)o3)no2)cc1	i	i	i	-5	i	1.2
Fc1ccc(/C=N/NC(=S)Nc2cccnc2)cc1F	i	i	i	-17	i	2.8
CCOC(=O)Nc1ccc2c(c1)Nc1ccccc1S2	-6.6*	i	i	-7	i	.
CCOC(=O)[C@@H]1[C@H]2COc3ccccc3[C@H]2N2C(=O)N(c3ccc(C)cc3)C(=O)[C@]12C	-6.7*	i	i	-7	i	.
Cc1cc(N/N=C/c2cccc(Cl)c2)nc(-n2nc(C)cc2C)n1	-8*	i	i	-9	i	.
Cc1cc(C)n(CC(O)CN(c2cccc([N+](=O)[O-])c2)S(=O)(=O)c2ccccc2)n1 (centres undefined)	i	i	i	-5	i	-1.4
COc1ccc(-n2nnnc2SCC(=O)N2CCCC2=O)cc1	.	.	.	.	i	.
Cc1ccc(NS(=O)(=O)c2cc(C(=O)Nc3cccc([N+](=O)[O-])c3)ccc2C)cc1	-6.8*	i	i	-3	i	-0.8
O=C(NCC1CCCCC1)c1ccc(F)c(S(=O)(=O)N2CCOCC2)c1	.	.	.	.	i	.
COc1ccccc1/C=N/NC(=O)CSc1cc(C)nc2ccccc12	i	i	i	-11	i	-3.1
CCN(Cc1ccccc1)C(=S)NC(=O)c1ccccc1Br	i	i	43*	22*	i	.
CCOc1cc(Br)cc(/C=C2\SC(=Nc3ccccc3)NC2=O)c1O	i	6*	i	1	i	.
